Reference: ChEMBL document CHEMBL4513216, “Probing the Open Global Health Chemical Diversity Library for Multistage-Active Starting Points for Next-Generation Antimalarials” (ACS Infect Dis, 2020)

Assay: Toxicity liver stage against HepG2, at 10uM
Type: cell-based
Design: test concentration 10 uM, cell line HepG2-A16-CD81EGFP
Conditions: human, HepG2-A16-CD81EGFP cells; read-out: INHIBITION
How it was run: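 Uninfected HepG2-A16-CD81EGFP cells, 3 × 10^3 per well, 1536-well, plated on prespotted compound at 10 μM final, parasite-free screening media added to match infected plates; puromycin 10 μM positive, DMSO 0.5% negative; run in parallel with 48 h PbLuc assay at 37 °C, 5% CO2; viability by CellTiter-Glo luminescence, normalized to controls.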

Structure (SMILES)	cytotoxicity at 10 µM
Cc1nn(Cc2ccc(F)cc2)c2[nH]nc(N)c12	1.11%
O=C([C@@H]1CCCN1c1nccc(Nc2ccccc2)n1)N1CCCCC1	0.325%
CCCc1nc2c(c(C)c(C)n2Cc2ccncc2)c(N)c1CC	14.3%
COCCn1ccc2c(C(=O)Nc3nc4c(s3)CCC4)cccc21	1.82%
Cc1cc(CN2CCC(CNS(=O)(=O)c3ccc(Br)s3)CC2)c(C)o1	-2.72%
CN(C)c1cnnc(N2CCN(C(=O)CCC3CCCCC3)CC2)c1	-1.65%
COC(=O)CCC(=O)N1CCc2nc(C(=O)N(C)C)sc2CC1	18.7%
CC1N(C)C(=O)COC12CCN(C(=O)Cc1ccsc1)CC2 (centres undefined)	2.81%
COCCO[C@H]1CCN(c2cc(OC)ncn2)[C@H]1Cc1cnn(C)c1	-133%
COc1nn(C)c2c1CCCN(S(=O)(=O)c1cccc(C)c1)C2	-133%
c1coc(CN2CCc3ncnc(C4CCOC4)c3CC2)c1 (centres undefined)	10.2%
COCc1ncn2c1CN(S(=O)(=O)c1ccc(C)cc1)CC2	-1.18%
COC(=O)c1ccc(C2SCC(=O)Nc3ccsc32)cc1 (centres undefined)	-6.79%
COc1ccc(Cn2c(=O)n(C)c(=O)c3sccc32)cc1	24.2%
CSC1=Nc2c(cnn2-c2cccc(Cl)c2)C2=NCCCN12	4.81%
O=c1[nH]c2c(c(=O)n1C1CCCCC1)CCC2Nc1ccccc1Cl (centres undefined)	-10.4%
Cc1cc(C)n(C2=NC(NCCCO)c3c(sc4c3CCCC4)N2)n1 (centres undefined)	14%
COc1ccc(-n2nnnc2C(C)(C)Nc2ccc(C)cc2C)cc1	52.4%
CSCc1cccc(S(=O)(=O)NCc2cnn(C)c2C)c1	13.7%
CCN(CC)S(=O)(=O)N1CCCC1c1cccc(Nc2ncc(C)s2)n1 (centres undefined)	-39.3%
Cc1ccc(S(=O)(=O)N2C[C@H]3C[C@H](NC(=O)c4cnn(C)c4)[C@H]3C2)cc1	76.4%
COc1ccccc1CNc1ncc(-c2cc(C)no2)c(C(C)C)n1	8.49%

Structure (SMILES)	cytotoxicity at 10 µM
CCc1c(C)nc2cc(C3CCN(Cc4cccc(F)c4)C3)nn2c1O (centres undefined)	-6.43%
Cc1cc(-c2cnc(NC3CCCC3)nc2-c2ccoc2C)on1	45.7%
O=C(c1csc(I)c1)N1CCc2c(ncn2C2CC2)C1	7.21%
O=C(CSCCN1CCOCC1)N1CCc2ccccc2C1	-6.58%
Cc1nccn1-c1ccc(CNS(=O)(=O)N2CCC(C)CC2)cn1	1.28%
Fc1cccc(C(NCc2ncc[nH]2)c2ccccc2)c1 (centres undefined)	1.35%
Cc1ncsc1COC(=O)c1cccc2c1OCCO2	1.37%
CS(=O)(=O)NC1CCN(Cc2coc(-c3ccc(Cl)cc3)n2)CC1	-41.9%
CC(NC(=O)NC1CCN(Cc2ccncc2)CC1)c1ccc(F)cc1 (centres undefined)	7.9%
CC(C)Sc1ccc(C(C)Nc2nc3c(cnn3C)c(=O)[nH]2)cc1 (centres undefined)	21.4%
CC(C)n1nc2c(cc1=O)CN(Cc1nc(-c3ccoc3)no1)CC2	10.2%
CC(C)Oc1ccc(C(=O)NCc2ccnc(N3CCCC3)c2)cn1	47.3%
Cc1noc(C)c1CN(C)Cc1csc(-c2ccc(F)cc2)n1	27.8%
Cc1cc(CNCC2(O)CCOCC2)ccc1F	6.71%
O=C1CCC(=O)N1CCN1CCN(c2cc(F)ccc2F)CC1	9.44%
Cc1ccc(S(=O)(=O)NCCNC(=O)c2cncnc2C)cc1	-1.51%
COc1cc(C(C)NCc2scnc2C)ccc1SC(F)F (centres undefined)	36.8%
CC(C)Oc1ncc(C(=O)N2CCc3ccc(O)cc3C2)cc1Cl	1.61%
Cc1noc(C)c1CNC(=O)N(C1CC1)C(C)c1ccco1 (centres undefined)	5.68%
CCCNC(=O)CCNC1CSCCc2ccccc21 (centres undefined)	-0.421%
CCC(C)(NCC(=O)NC(C)C)c1nc(C)cs1 (centres undefined)	-2.06%
O=C(NCC1(CO)CC1)c1nnn(-c2ccc(F)cc2)c1C1CC1	-1.06%

Structure (SMILES)	cytotoxicity at 10 µM
CCN(C(=O)CN1CCCC1Cc1ccccc1)c1ccccc1 (centres undefined)	0.686%
Cc1cccc(NC(=O)[C@@H]2CCCN2CC(=O)Nc2ccccc2)n1	2.45%
O=C(Nc1ccc(OCc2cccc(F)c2)c(F)c1)C1COCCO1 (centres undefined)	74.4%
COc1ccc(NC(C)C(=O)N2CCCC2)cn1 (centres undefined)	-4.96%
Cc1ncccc1C(=O)NC1(c2cccc(F)c2)CCOCC1	10.3%
CC(=O)c1c(F)cccc1N1CCC(NS(=O)(=O)c2ccccc2)CC1	53.4%
CCN(CC)c1ccc(NS(=O)(=O)c2cccnc2)cn1	3.8%
Cc1cnc(CN2CCN(c3nc(C)cs3)C(C)C2)cn1 (centres undefined)	2.74%
CCS(=O)(=O)c1ccc2c(c1)OCCO2	-1.38%
COc1cccc(CNc2cc(C)nc(-c3ccncc3)n2)c1O	59.1%
CN(C(=O)Cc1coc(-c2ccccc2)n1)C1(C#N)CCC1	6.41%
Cc1cc(NCC2CCN(c3ccccc3)C2)n2ncnc2n1 (centres undefined)	67%
Cc1cc(C(=O)NCCN2CCCCCC2)nn1C(C)(C)C	2.45%
Cc1noc(-c2cccnc2N(C)Cc2ccc([S+](C)[O-])cc2)n1 (centres undefined)	46%
CCN1CCCN(C(=O)c2ccc(NC(=O)CC(C)C)c(C)c2)CC1	-8.04%
COc1ccccc1CC(=O)NCc1ccnc(NC2CC2)c1	-4.06%
CCc1cc(NCc2ccc(-n3cncn3)c(C)c2)n(C)n1	-52.6%
CC(=O)Nc1sccc1C(=O)C(C)(C)C	-44.7%
Brc1cc2c(cc1CN1CCC(N3CCCCC3)CC1)OCCO2	50.1%
COc1ccc(CN2CCC3(CC(C(=O)NCC(C)C)=NO3)C2)cc1 (centres undefined)	11%
CC(C)CNC(=O)C1=NOC2(CCN(Cc3ccc(C(C)C)cc3)C2)C1 (centres undefined)	32.3%
O=C(OCc1ccccc1)N1CC[C@H]2CC(CO)O[C@@H]2C1 (some centres undefined)	-97.7%

Structure (SMILES)	cytotoxicity at 10 µM
c1nc2n(c1CN1CCCC1)CCN(C1CCOCC1)CC2	-71.1%
c1ccc(COCC2CN(Cc3ccsc3)Cc3nccn3C2)nc1 (centres undefined)	-69.6%
Cc1ccc(NC(=O)N2CC(C(=O)NC(C)C)C3(CCOCC3)C2)cc1 (centres undefined)	-74.3%
CSCC(C)NCc1ccc2[nH]c(C)c(C)c2c1 (centres undefined)	-0.369%
O=C(NCCC1CCCCO1)c1coc(COc2ccc(F)cc2)n1 (centres undefined)	1.1%
Cc1cnc(N2Cc3cnn(Cc4ccc(F)cc4)c3C2)nc1N(C)C	6.02%
Cc1cc(C)cc(CCC(=O)N2CCN(c3cc(C)nc(N)n3)CC2)c1	-38.7%
Cc1nc[nH]c1CN1CCCN(c2nc3ccccc3s2)CC1	33%
COC[C@H]1CCCN1c1nccc(-c2cnn(-c3ccccc3C)c2)n1	8.63%
CCCn1ncc(-c2ccnc(NC3CC(C)(C)NC(C)(C)C3)n2)c1C	4.84%
COc1ccccc1OCCCc1cncc(C(N)=O)c1	-115%
COc1cc(CN2CCCC2)ccc1Oc1ncccc1C(F)(F)F	0.96%
Nc1nccc(N2CCC(c3cc(Cc4ccccc4)n[nH]3)CC2)n1	38.9%
CNc1cc(C)nc(NCc2cc(C)cc3c(C)c(C)[nH]c23)n1	-29%
COc1cc(Cl)cc(CN2CCCC(N3CCCC3)C2)c1OC (centres undefined)	-3.88%
O=C1Nc2ccccc2NC12CCN(c1cccc(C(F)(F)F)n1)CC2	2.31%
CCc1nccn1CCNC1CCN(c2nc3ccc(Cl)cc3s2)CC1	28.8%
O=C(CCN1CCCCO1)NCc1cn2c(n1)SCC2	6.49%
CCCN1CCCC2(CCN(c3nc(C)nc4ccsc34)C2)C1=O (centres undefined)	17.4%
c1nc(NCc2cc3n(n2)CCN(C2CCCCC2)C3)c2nc[nH]c2n1	24.2%
COc1cccc(OC)c1CN1CC(=O)N(c2ccc(C)cc2)CC1C (centres undefined)	1.64%
Nc1nc2c(c(NC(Cn3cccn3)c3ccccc3)n1)CCNCC2 (centres undefined)	-12.3%

Structure (SMILES)	cytotoxicity at 10 µM
O=C(CN1CCOCC1)N(c1ccccc1)c1ccccc1	-11.8%
CNC(=O)c1cn2cc(-c3cccc(Cl)c3)n(CC=C(C)C)c(=O)c2n1	-52.8%
COc1ccccc1CN1C(=O)O[C@@H]2CN(C(C)C)C[C@@H]21	3.99%
CCC[C@H]1CN(S(=O)(=O)N(C)Cc2ccccc2)C[C@@H]1N	-138%
Cn1ncc(-c2cc(-c3cccc(O)c3)nc(N)c2C#N)c1C1CC1	79.1%
O=S(=O)(c1ccccc1Cl)N1CCc2nc(C3CCNCC3)ncc2C1	14.2%
CN(C)c1ccc(NC(=O)NCC2CCOC2)cn1 (centres undefined)	-6.8%
O=C(C1CC1)N1CCN(Cc2coc(-c3ccc(Cl)cc3)n2)CC1	17.3%
CSc1ccc(CNC(c2ccccc2)c2nccn2C)cc1 (centres undefined)	2.39%
CC(=O)Nc1nc(C(=O)Nc2ccc(N3CCCCC3)nc2)cs1	9.46%
CCCc1ccc(C(=O)N2Cc3c(Cn4ccnc4)nn(C)c3C2)cc1	-73%
CN(Cc1cccnc1)C[C@@H]1OC[C@H]2CN(C(=O)C3CC3)CC[C@H]21	-136%
COCCN1C[C@H]2CCC[C@@H](CNc3ncccn3)[C@H]2C1	-112%
CC(=O)NCc1nnc2n1CCN(Cc1cccs1)C2	-149%
Fc1cnc(N2C[C@H]3CCC[C@@]3(COc3ccccn3)C2)nc1	15.6%
c1cnn(C[C@@H]2C[C@@H]3CN(CC4CC4)CC[C@@H]3N2c2nccs2)c1	9.1%
COCC1CC2(CCN(C(C)=O)CC2)CN1Cc1csc(C)n1 (centres undefined)	9.19%
O=C(C[C@@H]1COC[C@H]2CN(CC3CCOCC3)C[C@@H]12)N1CCCCO1	7.49%
CC(C)CCN1C2(CCN(Cc3nccs3)C2)c2ccccc2S1(=O)=O (centres undefined)	-65%
c1cncc(COCC2CC[C@H]3[C@H](CCN3CC3CCOCC3)O2)c1 (some centres undefined)	-71.4%
O=C(c1ccco1)N1CCCC2(CN(Cc3ccsc3)CCO2)C1 (centres undefined)	-2.37%
